# Experimental data reported in the EternaBench riboswitch data.
# Tested on: MS2 coat protein
# Test: apparent Kd, MS2 coat protein; higher = weaker binding; RNA-MaP array; FMN 200 µM where present
# Procedure, shortened: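 Apparent Kd: the median of filtered binding-curve fits from single clusters. Designs were transcribed on Illumina sequencing-chip clusters by stalled E. coli RNA polymerase and titrated with SNAP-549-labelled MS2 coat protein from 0.7 or 1.5 nM, doubling to 3 µM, in 100 mM Tris-HCl pH 7.5, 80 mM KCl, 4 mM MgCl2, BSA, DTT, yeast tRNA and Tween-20. Each series ran without and then with constant ligand, and green signal was normalised to red-channel RNA signal and control-cluster median Fmax.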
# [1] = designed as: OFF switch for flavin mononucleotide, no ligand
# [2] = ligand present: flavin mononucleotide, designed as: OFF switch for flavin mononucleotide
# [3] = designed as: ON switch for flavin mononucleotide, no ligand
# [4] = ligand present: flavin mononucleotide, designed as: ON switch for flavin mononucleotide
Sequence,apparent Kd [1],apparent Kd [2],apparent Kd [3],apparent Kd [4]
AGCGGCGCGGGCCACCGCAAAACCAGAAGGACAUGAGGAUCACCCAUGUAACAAAACAGGGCGGUGUAGGAUAUGGCAGACCCG,14.7 nM,23.8 nM,–,–
AGCGGCGCGGGCCACCGCAGGACCAGAAGGACAUGAGGAUCACCCAUGUAGCAGAACAGGGCGGUGUAGGAUAUGGCAGGCUCG,22.5 nM,51.6 nM,–,–
AGCGUAUGAACAUGAGGAUCACCCAUGUAAACGGAAACGAAUGAGGAUAUCGAUAGCAAAGCUAUCGAGAAGGCAUGGGACGCU,–,–,159 nM,36.4 nM
AGCGUGUAAGGAUAUACGUCGGAUAGCGAAUACUGUCCCUAGUAGAAGGUACAUGAGGAUCACCCAUGUGUCCA,23.9 nM,51.8 nM,–,–
AGCUACGUUUCGUAGCAGCUAGGUGAGGAUAUUCAAUUUUUCACAUGAGGAUCACCCAUGUAUGUGAAGAAGGCGCCUAGAAAC,–,–,10.8 nM,5.07 nM
AGCUACGUUUCGUAGCAGUGUCAUCGAGAAGGCCUCAUAACAUGAGGAUCACCCAUGUUUGCAUGGGAGGAUAUCGAUGAUACA,–,–,206 nM,56.4 nM
AGCUACGUUUCGUAGCAGUGUCAUCGAGAAGGCUCAUAAACAUGAGGAUCACCCAUGUAAACAUGGGAGGAUAUCGAUGAUACA,–,–,39.6 nM,6.5 nM
AGCUAGUCAGGAUAUACGAAAAUGUCCGAAGCUGAGAAGGGACAUGAGGAUCACCCAUGUAGAAGGGACUAGCA,102 nM,264 nM,–,–
AGCUAGUCAGGAUAUACGUACAUGUCAUUAGACGUGAAGGGACAUGAGGAUCACCCAUGUAGAAGGGACUAGCA,40 nM,164 nM,–,–
AGCUCCGCGGCCACUUAUUGUGCACAUGAGGAUCACCCAUGUCAGGAUAUCCUUGAGCCUCACAAGGAGAAGGGACAUAAGGUU,643 nM,334 nM,–,–
AGCUGGUGACAGCAUCCAUCAAAACAUGAGGAUCACCCAUGUAGAAGGCUGUACGGUUACCGUACAGAGGAUAUACAAUGAUGC,13.8 nM,31.8 nM,–,–
AGCUGGUGACAGCAUCGAGCAAAACAUGAGGAUCACCCAUGUAGAAGGCUGUACGGUUACCGUACAGAGGAUAUACAAAGCUCG,6.35 nM,8.14 nM,–,–
AGCUGUGGCCGAGGAUAUCUGUUCCAUAAAACCGAAAUAUAAUCGGACAUGAGGAUCACCCAUGUAGAGAAGGCGGUCUCAGCA,23.9 nM,26.4 nM,–,–
AGCUUCGAAGGAUAUCCAGGUCCAGACAUGAGGAUCACCCAUGUGGUGAAGACGUUACCCGGAGAAGGUUGUGAGU,70.5 nM,61.7 nM,–,–
AGGAAGUGAGGAUAUGCAGUAGCUAGUGGACGCUAGCACAUGUAGAAGGCACAUGAGGAUCACCCAUGUUUAAA,30.5 nM,28.3 nM,–,–
AGGAGAAAUGUAGGAUAUGGGCGGGUAUAUGGGCAAAGCGCAUAUACCCGCCCAGAAGGACAUGAGGAUCACCCAUGUUUCCCU,12.2 nM,13.3 nM,–,–
AGGAGGUCAGGAUAUGCUGCUCGUCACUUGCGUGAUGAGUAGCAGAAGGGACAUGAGGAUCACCCAUGUAAAAA,52.6 nM,88.7 nM,–,–
AGGAGGUCAGGAUAUGCUGCUCGUCACUUGCGUGAUGAGUAGCAGAAGGGACAUGAGGAUCACCCAUGUAAAGA,55.7 nM,95.7 nM,–,–
AGGAGUUUGUAGAAGGACGACUAUUAAGUUUUCGUAGGAUAUACUAUUUACAUGAGGAUCACCCAUGUUUAAAUGGAACAAUGU,7.85 nM,9.08 nM,–,–
AGGAUAAGAAGAACUAUCCAUUGUACAGAAGGCCAACAUGAGGAUCACCCAUGUAAGAAAAGGAUGGAGGAUAUGUAUAGGGCC,–,–,37.3 nM,19.8 nM
AGGCACAUCGGAGGAUAUCAUGUAAAUACAUGAGGAUCACCCAUGUCGAUGGAGACAUCGGAGAUUGAGAAGGCCGAUGUACCG,–,–,175 nM,8.44 nM

Sequence,apparent Kd [1],apparent Kd [2],apparent Kd [3],apparent Kd [4]
AGGCGGAAAGUCAGGAUAUCUUGACCAAAGGGUUGAGAGAAGGGACAUGAGGAUCACCCAUGUGGCGACCGCCA,37.5 nM,67.9 nM,–,–
AGGCGUAAGACAGGAUAUAGGCAGCGGGCUGGAAACGAAUACAAAGACAUGAGGAUCACCCAUGUCUAGAAGGGUCGUGGCGGG,9.05 nM,9.88 nM,–,–
AGGGAGUGAGGAUAUGCUGCUCGUCACUUGCGUGAUGAGUAGCAGAAGGUACAUGAGGAUCACCCAUGUAAAGA,34.5 nM,22.2 nM,–,–
AGGGUAUGAACAUGAGGAUCACCCAUGUACCAGGAAACGAAUGAGGAUAUCGAUAGCAAAGCUAUCGAGAAGGCAUGGGACCCU,–,–,318 nM,62.2 nM
AGGUACAUGAGGAUCACCCAUGUAAGAGCCCUCAUGCGAUGUAGAAGGAUAAUGCGAGAAGUGCUAUAGGAUAUACAUGAGAAA,140 nM,143 nM,–,–
AGGUAGCAAGGAUAUACAACUUUGGGCACUGCCUCUUGGAGACAUGAGGAUCACCCAUGUAGAAGGUGCAGGCC,13.2 nM,33.9 nM,–,–
AGGUAGCAAGGAUAUACAUGAGGAUCACCCAUGUAAAUGCACGUUUAGGCCCUGCUAUGUAGAAGGUGCACCCG,17.3 nM,16.8 nM,–,–
AGGUCGUGAGGAUAUCGUCCCGUGAGCAGUAGUUGCGCGGGUGAGAAGGCACAUGAGGAUCACCCAUGUCAUCC,24.9 nM,74.4 nM,–,–
AGGUGUAGAGGAUAUUCAUUCUUCCACAUGAGGAUCACCCAUGUCCUGGUCACCAAGGACGGAGAAGGCUACACCA,70.2 nM,38.1 nM,–,–
AGUAAACAUGAGGAUCACCCAUGUGGUGGCCCAUGAGGAUAUCCAUGCGCAAUACGCAUAGGAGAAGGCAUAGCCA,–,–,62 nM,123 nM
AGUAACAGAGGAUAUACUAUUUUAUGUGUUUGUUGUUUUAAACAUGAGGAUCACCCAUGUAGAAGGCUGAAUAA,21.4 nM,24.1 nM,–,–
AGUAACAGAGGAUAUACUGUUUUAUGUGUUUAUUGUUUUAAACAUGAGGAUCACCCAUGUAGAAGGCUGAAUAA,30.9 nM,26.9 nM,–,–
AGUAACAUACUCAACAUGAGGAUCACCCAUGUACUCUCAUGUAAGGAUAUACAAUCGUAUUGAUAGUAGAAGGUACCAAUUAAG,–,–,845 nM,685 nM
AGUAAGAUGCAGAAGGUGUCAGCGAGAGCUGCGACAUGAGGAUCACCCAUGUGUCGGUGACGACGCAAGGAUAUGCAUCUUACA,–,–,138 nM,56.6 nM
AGUAAGAUGCAGAAGGUGUUAGCUAGAGCUACGACAUGAGGAUCACCCAUGUACUAGAAAACGUACAAGGAUAUGCAUCUUACA,–,–,7.36 nM,5.98 nM
AGUAAGCUUGAGAAGGUGAAGUGGAAACAUGAGGAUCACCCAUGUAUUAGGAAGCCUGGUUUUGUCAAGGAUAUCGGGUUUACA,–,–,12.2 nM,12.6 nM
AGUACACAUGAGGAUCACCCAUGUGAGGAUAUCGAUGUCCCAGGGCGGGUGCGGGACUCGAGAAGGCACUUGGU,47 nM,154 nM,–,–
AGUACAUCAGGAUAUACAUGGAAGAUCAUUAUGACCCAUCUACAUGAGGAUCACCCAUGUAGAAGGGAUGUACA,24.6 nM,16.9 nM,–,–
AGUAGUUCAGGAUAUGAUGUAUGUUACAUGAGGAUCACCCAUGUAGGUCCUGGAAAUGUAUCAGAAGGGAAUAUCU,108 nM,111 nM,–,–
AGUAUGAUCCAGAAGGACAUAUGACCAAGACGAAACAUGAGGAUCACCCAUGUAGGAUAUGGAUCAUACAGGAUCGUGAGAUCA,6.14 nM,12 nM,–,–
AGUAUGCACGCAGGAUAUACAUGAGGAUCACCCAUGUGGAACAGUGUAGUACUAGUUGAUCCUCAGUAGAAGGGCGGUCGAAUA,44.2 nM,56.6 nM,–,–
